Data reported in ChEMBL document CHEMBL1926509, “Discovery of pyrazolo[1,5-a]pyridines as p110α-selective PI3 kinase inhibitors” (Bioorg Med Chem, 2012).
Activity calls are given as the source filed them. No cut-off for these calls is given here.

What was measured:
[1] = target: Dual specificity mitogen-activated protein kinase kinase 1 (Homo sapiens) (UniProt Q02750); assay: Inhibition of MKK1 assessed as residual activity at 1 uM
[2] = target: Serine/threonine-protein kinase mTOR (Homo sapiens, UniProt P42345); assay: Inhibition of mTOR
[3] = target: Misshapen-like kinase 1 (Homo sapiens) (UniProt Q8N4C8); assay: Inhibition of MINK1 assessed as residual activity at 1 uM
Mus musculus = assay: Toxicity in human HCT116 cells xenografted Rag1 knockout mouse assessed as mortality at 20 mg/kg, ip qd for 14 days; format: organism-based, HCT-116; design: dose 20 mg/kg, route intraperitoneal; conditions: in vivo, 336 h
How it was run: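 Age-matched specific pathogen-free female Rag1-/- mice bearing subcutaneous HCT-116 tumours (5 × 10⁶ cells inoculated in PBS), n = 7 per group. Drug given ip at 20 mg/kg once daily for 14 days in 7.5% DMSO/42.5% PEG-400/20% 2-hydroxypropyl-β-cyclodextrin/30% water; controls received vehicle alone. Bodyweight recorded daily; mice culled when weight loss exceeded 20% of starting weight.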

[4] = target: Phosphatidylinositol 4,5-bisphosphate 3-kinase catalytic subunit beta isoform (Homo sapiens, UniProt P42338); assay: Inhibition of recombinant PI3K p110beta using L-alpha-phosphatidylinositol as substrate and [gamma33P]ATP after 60 mins by thin layer chromatographic technique
Sequence of Phosphatidylinositol 4,5-bisphosphate 3-kinase catalytic subunit beta isoform (P42338 whole entry, canonical isoform): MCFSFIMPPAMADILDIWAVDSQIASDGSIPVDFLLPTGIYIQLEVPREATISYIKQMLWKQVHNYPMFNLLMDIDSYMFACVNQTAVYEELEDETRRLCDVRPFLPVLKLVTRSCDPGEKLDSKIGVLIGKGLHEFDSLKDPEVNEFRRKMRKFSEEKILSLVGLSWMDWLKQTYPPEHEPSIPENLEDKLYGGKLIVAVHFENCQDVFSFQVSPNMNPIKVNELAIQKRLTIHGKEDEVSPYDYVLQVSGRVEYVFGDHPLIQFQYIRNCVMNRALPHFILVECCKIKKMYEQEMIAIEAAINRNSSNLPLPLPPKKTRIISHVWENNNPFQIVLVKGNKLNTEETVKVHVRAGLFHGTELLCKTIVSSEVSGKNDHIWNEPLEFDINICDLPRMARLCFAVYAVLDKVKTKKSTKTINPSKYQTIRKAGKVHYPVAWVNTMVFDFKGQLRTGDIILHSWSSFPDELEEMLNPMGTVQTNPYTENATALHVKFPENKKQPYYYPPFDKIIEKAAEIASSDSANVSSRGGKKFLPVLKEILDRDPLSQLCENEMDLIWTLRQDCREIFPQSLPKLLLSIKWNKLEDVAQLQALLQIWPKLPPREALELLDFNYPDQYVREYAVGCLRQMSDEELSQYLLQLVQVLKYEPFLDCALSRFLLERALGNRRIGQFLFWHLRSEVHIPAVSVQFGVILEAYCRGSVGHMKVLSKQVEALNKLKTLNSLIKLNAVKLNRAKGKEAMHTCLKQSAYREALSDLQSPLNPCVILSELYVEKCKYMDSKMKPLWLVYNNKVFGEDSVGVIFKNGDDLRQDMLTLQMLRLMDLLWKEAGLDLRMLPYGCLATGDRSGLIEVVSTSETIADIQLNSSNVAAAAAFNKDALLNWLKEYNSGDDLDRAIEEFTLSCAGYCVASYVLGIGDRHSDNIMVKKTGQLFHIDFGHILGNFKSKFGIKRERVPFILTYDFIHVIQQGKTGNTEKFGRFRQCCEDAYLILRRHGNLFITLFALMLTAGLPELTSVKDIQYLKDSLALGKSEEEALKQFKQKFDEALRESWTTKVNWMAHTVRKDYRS
How it was run: (§1)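 In-house recombinant class Ia PI3K isoform (0.1 µg) with L-α-phosphatidylinositol substrate in lipid kinase buffer (Tris–HCl pH 7.4, NaCl, EDTA), 1% DMSO final. Started with ATP mix (5 mM MgCl₂, 100 µM ATP plus [γ-³³P]ATP), 1 h at room temperature, stopped with 1 M HCl. Lipids extracted in two steps, separated by TLC, read by phosphorimager. Nine inhibitor concentrations; IC50 averaged over two experiments.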

[5] = Inhibition of DNA-PK
[6] = target: T1, Phosphatidylinositol 4,5-bisphosphate 3-kinase catalytic subunit alpha isoform (Homo sapiens, UniProt P42336); conditions: 100 nM
T1 sequence (P42336 whole entry, canonical isoform): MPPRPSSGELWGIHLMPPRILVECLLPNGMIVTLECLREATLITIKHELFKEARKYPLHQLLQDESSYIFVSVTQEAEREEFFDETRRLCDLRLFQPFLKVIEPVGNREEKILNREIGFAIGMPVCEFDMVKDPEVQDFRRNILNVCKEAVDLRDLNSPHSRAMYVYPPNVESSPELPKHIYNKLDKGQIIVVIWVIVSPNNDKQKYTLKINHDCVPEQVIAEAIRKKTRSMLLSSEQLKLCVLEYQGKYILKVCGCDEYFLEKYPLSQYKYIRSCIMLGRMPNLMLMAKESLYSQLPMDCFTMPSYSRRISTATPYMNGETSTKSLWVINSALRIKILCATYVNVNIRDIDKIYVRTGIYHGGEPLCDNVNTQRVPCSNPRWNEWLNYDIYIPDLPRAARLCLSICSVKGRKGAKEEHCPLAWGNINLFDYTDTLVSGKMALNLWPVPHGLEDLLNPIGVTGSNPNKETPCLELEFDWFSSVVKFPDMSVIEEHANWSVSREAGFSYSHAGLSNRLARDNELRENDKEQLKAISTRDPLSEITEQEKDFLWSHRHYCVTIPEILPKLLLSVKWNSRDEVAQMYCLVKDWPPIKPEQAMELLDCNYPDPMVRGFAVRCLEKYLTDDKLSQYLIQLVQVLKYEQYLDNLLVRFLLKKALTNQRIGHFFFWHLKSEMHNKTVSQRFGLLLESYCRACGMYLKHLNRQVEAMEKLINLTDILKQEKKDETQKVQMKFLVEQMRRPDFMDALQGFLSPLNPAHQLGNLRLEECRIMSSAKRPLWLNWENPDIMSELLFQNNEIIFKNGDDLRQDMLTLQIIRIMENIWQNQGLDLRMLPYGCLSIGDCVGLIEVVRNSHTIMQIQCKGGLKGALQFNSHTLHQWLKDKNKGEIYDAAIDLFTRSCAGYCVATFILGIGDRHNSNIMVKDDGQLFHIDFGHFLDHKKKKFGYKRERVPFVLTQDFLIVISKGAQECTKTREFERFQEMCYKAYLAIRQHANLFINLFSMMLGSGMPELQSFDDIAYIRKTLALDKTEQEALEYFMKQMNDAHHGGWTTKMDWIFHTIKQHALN

[7] = target: High affinity nerve growth factor receptor (Homo sapiens) (UniProt P04629); assay: Inhibition of TrkA assessed as residual activity at 1 uM
Sequence of High affinity nerve growth factor receptor (Homo sapiens) (P04629 33-796 limits assumed): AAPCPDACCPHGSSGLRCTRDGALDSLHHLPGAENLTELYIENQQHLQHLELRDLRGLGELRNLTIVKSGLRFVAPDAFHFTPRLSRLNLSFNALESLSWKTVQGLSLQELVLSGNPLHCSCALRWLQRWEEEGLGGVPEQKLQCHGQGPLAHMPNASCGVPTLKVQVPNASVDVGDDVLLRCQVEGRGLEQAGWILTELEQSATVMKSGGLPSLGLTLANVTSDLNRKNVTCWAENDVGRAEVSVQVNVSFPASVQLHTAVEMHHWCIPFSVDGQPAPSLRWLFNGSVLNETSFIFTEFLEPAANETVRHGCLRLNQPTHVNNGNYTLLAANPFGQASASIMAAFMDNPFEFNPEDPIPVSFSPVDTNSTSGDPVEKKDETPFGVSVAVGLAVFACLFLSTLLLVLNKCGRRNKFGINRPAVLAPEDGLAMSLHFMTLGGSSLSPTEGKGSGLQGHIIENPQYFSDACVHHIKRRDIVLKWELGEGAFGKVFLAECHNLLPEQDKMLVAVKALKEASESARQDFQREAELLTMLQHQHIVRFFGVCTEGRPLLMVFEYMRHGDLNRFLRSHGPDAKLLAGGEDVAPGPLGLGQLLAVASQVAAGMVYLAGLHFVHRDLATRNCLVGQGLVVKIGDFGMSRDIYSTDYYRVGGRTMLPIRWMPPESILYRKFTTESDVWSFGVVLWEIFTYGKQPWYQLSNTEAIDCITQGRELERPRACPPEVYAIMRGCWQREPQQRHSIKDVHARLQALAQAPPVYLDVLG

[8] = target: Phosphatidylinositol 4,5-bisphosphate 3-kinase catalytic subunit alpha isoform (Homo sapiens, UniProt P42336, H1047R); assay: Inhibition of PI3K […] H1047R mutant-mediated PKB phosphorylation at Ser473 in human HCT116 cells after 15 mins by immunoblot analysis; format: cell-based, HCT-116
Sequence of Phosphatidylinositol 4,5-bisphosphate 3-kinase catalytic subunit alpha isoform (Homo sapiens, UniProt P42336, H1047R) (P42336 whole entry H1047R, canonical isoform): as the sequence (P42336 whole entry, canonical isoform) above, with H1047R counted along it
How it was run: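 HCT-116 cells in MEM alpha with 10% FBS and penicillin/streptomycin were seeded, grown 1 day, then serum-starved overnight. They were exposed to a range of inhibitor concentrations in DMSO (0.1% final) for 15 min, then stimulated with 500 nM insulin for 5 min. Phospho-PKB (Ser473 or Thr308) was detected by immunoblotting.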

HCT-116 = assay: Antitumor activity against human HCT116 cells xenografted in Rag1 knockout mouse assessed as tumor growth inhibition at 20 mg/kg, ip qd for 14 days relative to untreated control; format: functional; conditions: HCT-116, ip, 336 h, route intraperitoneal, read-out: GI
How it was run: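 Female specific-pathogen-free Rag1−/− mice, age-matched, inoculated subcutaneously with 5×10⁶ HCT-116 cells in PBS. Dosed ip at 20 mg/kg q.d. for 14 days in 7.5% DMSO/42.5% PEG-400/20% hydroxypropyl-β-cyclodextrin/30% water; controls received vehicle only; n = 7 per group. Tumour volume measured three times weekly; 1-way ANOVA with Holm-Sidak comparison at study end.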

[9] = target: High affinity nerve growth factor receptor (Homo sapiens) (UniProt P04629); assay: Inhibition of TrkA assessed as residual activity at 10 uM
[10] = target: Mitogen-activated protein kinase 14 (Homo sapiens) (UniProt Q16539); assay: Inhibition of p38alpha assessed as residual activity at 1 uM
Sequence of Mitogen-activated protein kinase 14 (Homo sapiens) (Q16539 whole entry): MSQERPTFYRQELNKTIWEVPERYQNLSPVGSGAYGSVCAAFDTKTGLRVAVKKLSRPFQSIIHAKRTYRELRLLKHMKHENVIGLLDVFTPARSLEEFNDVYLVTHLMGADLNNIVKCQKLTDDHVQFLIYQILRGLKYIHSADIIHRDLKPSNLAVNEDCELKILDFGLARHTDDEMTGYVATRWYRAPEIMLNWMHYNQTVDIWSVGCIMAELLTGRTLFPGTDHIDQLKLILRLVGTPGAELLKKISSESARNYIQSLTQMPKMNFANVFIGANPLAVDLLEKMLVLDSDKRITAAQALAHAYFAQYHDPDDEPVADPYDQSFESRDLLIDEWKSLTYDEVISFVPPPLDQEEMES

[11] = Inhibition of PKA assessed as residual activity at 10 uM
[12] = Inhibition of PKA assessed as residual activity at 1 uM
[13] = target: Phosphatidylinositol 4,5-bisphosphate 3-kinase catalytic subunit alpha isoform (Homo sapiens, UniProt P42336, E545K); assay: Inhibition of recombinant PI3K p110alpha E545K mutant using L-alpha-phosphatidylinositol as substrate and [gamma33P]ATP after 60 mins by thin layer chromatographic technique
[14] = target: T1, Phosphatidylinositol 4,5-bisphosphate 3-kinase catalytic subunit alpha isoform; assay: Inhibition of recombinant PI3K p110alpha using L-alpha-phosphatidylinositol as substrate and [gamma33P]ATP after 60 mins by thin layer chromatographic technique; how it was run: as §1

Sequence of Dual specificity mitogen-activated protein kinase kinase 1 (Homo sapiens) (Q02750 whole entry): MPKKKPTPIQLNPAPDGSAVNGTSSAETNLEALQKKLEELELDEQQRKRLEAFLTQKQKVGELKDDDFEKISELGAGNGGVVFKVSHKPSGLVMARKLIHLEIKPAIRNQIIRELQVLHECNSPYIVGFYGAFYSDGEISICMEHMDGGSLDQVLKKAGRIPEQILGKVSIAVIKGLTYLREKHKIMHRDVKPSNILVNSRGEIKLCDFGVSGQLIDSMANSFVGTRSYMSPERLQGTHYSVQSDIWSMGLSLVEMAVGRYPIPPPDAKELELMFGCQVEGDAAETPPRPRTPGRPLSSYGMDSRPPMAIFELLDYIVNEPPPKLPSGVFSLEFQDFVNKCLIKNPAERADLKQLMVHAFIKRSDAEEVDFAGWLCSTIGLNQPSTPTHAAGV

Cc1ccc([N+](=O)[O-])cc1S(=O)(=O)N(C)/N=C/c1cnn2ccc(C#N)cc12
Activity [1]: 10% | IC50 [2]: 300 nM | Activity [3]: 5% | Activity (Mus musculus): Non-toxic | IC50 [4]: 46 nM | IC50 [5]: 1.1 nM | inhibition [6]: inactive | Activity [7]: 19% | IC50 [8]: 23 nM | inhibition in vivo at 20 mg/kg (HCT-116): 39.1% | Activity [9]: 13% | Activity [10]: 18% | Activity [11]: 1% | Activity [12]: 1% | IC50 [13]: 0.7 nM | IC50 [14]: 0.9 nM
